Measurements from the EternaBench riboswitch data.

Test system: MS2 coat protein
Experiment: apparent Kd, MS2 coat protein; higher = weaker binding; RNA-MaP array; FMN 200 µM where present
Method in brief: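 Each design was made on Illumina sequencing-chip clusters by stalled E. coli RNA polymerase and titrated with SNAP-549-labelled MS2 coat protein from 0.7 or 1.5 nM, doubling to 3 µM, in the absence and then the presence of constant ligand. The buffer was 100 mM Tris-HCl pH 7.5, 80 mM KCl, 4 mM MgCl2, BSA, DTT, yeast tRNA and Tween-20. The apparent Kd is the median of filtered per-cluster fits of binding curves, with green signal normalised to red-channel RNA signal and control-cluster median Fmax.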

[1] = designed as: ON switch for flavin mononucleotide, no ligand
[2] = ligand present: flavin mononucleotide, designed as: ON switch for flavin mononucleotide
[3] = designed as: OFF switch for flavin mononucleotide, no ligand
[4] = ligand present: flavin mononucleotide, designed as: OFF switch for flavin mononucleotide

Row | Sequence | apparent Kd [1] [nM] | apparent Kd [2] [nM] | apparent Kd [3] [nM] | apparent Kd [4] [nM]
1 | CUUUUAUAAUAGAAGGUAGACUUUAAGUGGAUCACCCAUGUGUUGGUACUAAGGAUAUGUAGUAACAUGAGGAUCACCCAUGUU | 20.5 | 16.9 |  | 
2 | GAAGCACAUGAGGAUCACCCAUGUAAGGAUAUAUUUCUGGUCCGGCCGGACCAGUACCGUAGAAGGUAUGUAAA |  |  | 13.5 | 13.9
3 | AUUGUAUGGGAAGGAUAUAGAAUAUUAUUUUAACAUGAGGAUCACCCAUGUAACCUUAUGUGUAGCUAGAAGGUCCGUUUGUUA |  |  | 308 | 409
4 | AAUAAUUAGUAAGGAUAUACUAGCGAUUAGCUUGUAGAAGGUACAGUCUUAUGUAUAACAUGUUAACAUGAGGAUCACCCAUGU | 68.9 | 29.3 |  | 
5 | AAAUAAAGCAGUGUAUUAAUAUAACAUGAGGAUCACCCAUGUAGAAGGCUCGAGCAAUAUGCUCGAGAGGAUAUACAACACUGC |  |  | 7.3 | 7.18
6 | AUUGAGUGAGGAUAUCCCGCUGCCGUGCGACCAUGGAGCUGGGAGAAGGCACAUGAGGAUCACCCAUGUGAGUU |  |  | 19.3 | 45
7 | AUAAUGAGUCAAGGAUAUCCGAGCUGAAUGCUAGGAGAAGGUGACAUGAGGAUCACCCAUGUCUCUCCGAGCAUGGUAUUCUCA |  |  | 28.6 | 33.6
8 | GGUGCGUAUGUGAGGAUAUGCUGGUCCUUGGAUCAGCAGAAGGCACAUGAGGAUCACCCAUGUGGUGUCGUACG |  |  | 68.9 | 516
9 | GAGUGGAGGAGAGGAUAUACAAUGAUAAUCACUGUAGAAGGUUCUAACAUGAGGAUCACCCAUGUAGGACUAUUCCUGAGAGUU | 12.8 | 10.3 |  | 
10 | GGUCCAAUAUGAGGAUAUAGCAUCUUAUUGAUGCUAGAAGGCGUGUCGGUAGACAUGAGGAUCACCCAUGUAUUACAAUGGACC | 110 | 29.4 |  | 
11 | AUAAUGAGAGGAUAUACAUGAGGAUCACCCAUGUUAUUAUCACGGCGUGCUCCAUUACGUAGAAGGCUCAUUUA |  |  | 117 | 35.2
12 | UGCUAGUCAGGAUAUACGAACAUGUCAAAAGACGUGAAGGGACAUGAGGAUCACCCAUGUAGAAGGGACUAGCC |  |  | 33.2 | 162
13 | AAAACAUGAGGAUCACCCAUGUAAAGAUCGGUCGAUCAAGGUGAGGAUAUACAAAACUUGAUGGAGUAGAAGGCACUGGGUUGA | 384 | 201 |  | 
14 | GCACUGGAUGUAGGAUAUCAGGACGAUAAGUCCUGAGAAGGACAUGAGGAUCACCCAUGUACCUCAAACCAGUGCUAUAAUAUA |  |  | 15.1 | 30
15 | UCUGCCGCCGUGAGGAUAUGCCCAAAAAAACGCGGGCAGAAGGCACAUGAGGAUCACCCAUGUCCCGCGGUUUU |  |  | 19.5 | 34.1
16 | CCGAUGUAAGGAUAUCGUGCAAGUUUCAAAAGAGGCUUGUGCGAGAAGGUACAUGAGGAUCACCCAUGUAGGUU |  |  | 95.4 | 345
17 | AUUAUUUUGUAGAAGGACGACUAUUAAUUUUUCGUAGGAUAUACUAUUUACAUGAGGAUCACCCAUGUUUAAAUGGAACAAUGU |  |  | 9.32 | 10.4
18 | UGGUACUAGGGAGGAUAUAGGAAGAUACAUGAGGAUCACCCAUGUUUAAGAAUGCCGAGAGGCAACUAGAAGGCCCUAGUACCU | 5 | 4.74 |  | 
19 | GGGACCGUACUCCUGUUGUACUCUGAGGAUAUCCGUUACGGACAUGAGGAUCACCCAUGUACGGCGGAGAAGGCAGAUCUCAUA | 6.44 | 5.26 |  | 
20 | CGCUCUAUAUAUUAGGCAAGAAUCAGAAGGCGUUACAUGAGGAUCACCCAUGUUUUGUAUAGUAACGAGGAUAUGAUAUGAGCG |  |  | 13.6 | 14.5
21 | AACCUAAAACAGAAGGCCAGCUACAUGAGGAUCACCCAUGUCGAAUCAUGGAGGAUAUGUUGUUAUUUACUCGCAGAUGAGUGC | 28.1 | 5.51 |  | 
22 | UGCGUACAAGCAAACAUGAGGAUCACCCAUGUGGUCUUAUGCGAGGAUAUCGGGAAGGAGGAUUCCGAGAAGGUGCGGUGAGCC | 31.4 | 26.5 |  | 
23 | CAUUUGUGAGGAUAUCAGGUGUGCUAGCGUACUGGUACAUCUGAGAAGGCACAUGAGGAUCACCCAUGUUUCUU |  |  |  | 43.3
24 | UUCCUGUCAGGAUAUGACUAGAGGCACGAAAGUGUGUUUAGUUAGAAGGGACAUGAGGAUCACCCAUGUAGUCC |  |  | 23.3 | 36.2
25 | AACGGGUGGGUAGGAUAUGGCCAUGUCUCAUUGCUAGAAGGACCAGCUGCUACAUGAGGAUCACCCAUGUCGUAGUGCACCCAG | 105 | 15.6 |  | 
26 | GAGACGUCAGGAUAUCUGAUGUCUAACUUCGGUUAGACAUCAGAGAAGGGACAUGAGGAUCACCCAUGUCUCAG |  |  | 15.9 | 13.9
27 | GCACUUGCGUAGAAGGUACUAUAUAAUACACUGUAAGGAUAUACAUACAUGAGGAUCACCCAUGUAAAUGGAAUUUGCAAGUGC | 6.62 | 6.49 |  | 
28 | AGCUGGUGACAGCAAGAAAGUUCACAUGAGGAUCACCCAUGUAGAAGGCUGUACGGUUACCGUACAGAGGAUAUACAUAGAAAG |  |  | 19.9 | 31.5

Row | Sequence | apparent Kd [1] [nM] | apparent Kd [2] [nM] | apparent Kd [3] [nM] | apparent Kd [4] [nM]
29 | GUCUUCCUAGGAUAUACAUGAGGAUCACCCAUGUACAGUUUCGUCUUGGGAUACUCGCGUAGAAGGAGGUGGUU |  |  | 33.2 | 37.3
30 | GCCAUCGCAUGAGGAUAUGCUCGGGUUUCCCGAGCAGAAGGCAUGUAAUAAGACAUGAGGAUCACCCAUGUAGUUAAGAUGGCA | 7.48 | 5.3 |  | 
31 | UUUUAACAUGAGGAUCACCCAUGUGAGGAUAUCGAAAUUUAUAUUUAUAUUAAUAAUACGAGAAGGCACAUUUU |  |  | 63 | 87
32 | UUUUAACAUGAGGAUCACCCAUGUGAGGAUAUCGUAUUUUUUAUUAAUAUUAAUAAAACGAGAAGGCACAUUUU |  |  | 95.5 | 97.3
33 | AAGAAACAUGAGGAUCACCCAUGUGAGAAUAUGGGAGGAUAUACAAGGACGUAAGUCAAGGUAGAAGGCCUAAGAA | 171 | 29.7 |  | 
34 | GGUACUCAAAGAGUACCAAUACGAACAUGAGGAUCACCCAUGUAGGAUAUGCUACUCGAAGAGUAGCAGAAGGACAUGUGCCUA |  |  | 16.9 | 113
35 | AAUAACAGAGGAUAUACUAUUUUAUGUGUUUGUUGUUUUGAACAUGAGGAUCACCCAUGUAGAAGGCUGAGUAA |  |  | 27.9 | 30.3
36 | UGGUUGUCAGGAUAUUGGGUAUUCAACUUUAGUUUUAUAUUCGAGAAGGGACAUGAGGAUCACCCAUGUUACGU |  |  | 36.2 | 166
37 | GCACAUGAGGAUCACCCAUGUGGUCCAGAAGGCCAGAGGGCUUGCUUUUCGCAGGCCUUUCAAAUGGAGGAUAUGGAGGGUUCU | 207 | 42.7 |  | 
38 | ACAUUGAAUGUGAGGAUAUCGAUGUGAUGGGUUGUCGAGAAGGCACAUGAGGAUCACCCAUGUGGGUUGUAGCA |  |  | 144 | 362
39 | GUAGCAUACCGAGGAUAUUCAUACCGGAAACGGACAUGAGGAUCACCCAUGUGGCGAAAGCCUUGGGAGAAGGCGGUAUGCUAC | 638 | 22.8 |  | 
40 | GGGUACAUCGGAGGAUAUCAUGUAAAUACAUGAGGAUCACCCAUGUCGAUGGAGACAUCGGAGAUUGAGAAGGCCGAAGUACCG | 214 | 8.99 |  | 
41 | UGGUACAUGGGAGGAUAUCCUCAAGAGACAUGAGGAUCACCCAUGUAUUAUAUGCCUCAUGGCAUGGAGAAGGCCCAUGUACCU | 179 | 153 |  | 
42 | UUAACUCAUGUAGGAUAUGCAUGGCGAAGCUACGCAGAAGGACAUGAGGAUCACCCAUGUUCUAGCGUCUGGAAACAGAUGCAA |  |  | 67.9 | 359
43 | GGUUAAUAUCGAGGAUAUGUCUAGACACAUGAGGAUCACCCAUGUAUGUGUAUAGAAGGCGAUAUUAACAGCAUGUUACAUGCG | 38.8 | 16.4 |  | 
44 | GAAUACCUAGGAUAUACAUGAGGAUCACCCAUGUCAGUAGACUGGGUAAAGUCUCUCAGUAGAAGGAGGACCCG |  |  | 109 | 97.8
45 | CAAUUGGCACAGAAGGGUGACAUGAGGAUCACCCAUGUAGCGUGGUACUCAGGAGGAACCACGCCACAGGAUAUGUGCCGGCAC | 44.5 | 123 |  | 
46 | AAGCGAAAGCUAAAAUAUCUAUCAGAGGAUAUUUAUGAUACAUGAGGAUCACCCAUGUGACACUGGGAGAAGGCUGAUAGAUAA | 19.2 | 7.5 |  | 
47 | GAGCGCUGUCGAGAGGAUAUGCGGUGAUGGACAUGAGGAUCACCCAUGUUAGCGAUAGCAUUACGGUAGAAGGCUCUACAGCUGC | 33.4 | 15.4 |  | 
48 | UGGUACAUCAUAGGAUAUCGUGUGUAAACAUGAGGAUCACCCAUGUCAUCCGAGAGUAUAUCGACCGAGAAGGGUGAUGUACCU | 24.1 | 33.3 |  | 
49 | GUCCACAUGAGGAUCACCCAUGUGAGAAGGUUGGUUUUGUUGAGGUAGUGGUUUGCCUUGGUGGUAGAGGAUAUUGAUGGGUUA |  |  | 7.7 | 7.33
50 | CGUCUGGAUCAAGGAUAUGUCAAGACGCUCCGCGUACACAUGAGGAUCACCCAUGUCAACAAAUGACAGAAGGUGAUAAUGGCC | 80.3 | 444 |  | 
51 | UACUUCCGAGGAUAUACAUGAGGAUCACCCAUGUGCUUCAGCAUCGAAAGAUGCAUGGGUAGAAGGCGGUAGUU |  |  | 44.6 | 50.4
52 | GUAGCAUACCAAGGAUAUUCAGGGCUUGGAUAGACAUGAGGAUCACCCAUGUGGCGAAAGUCAAGGGAGAAGGUGGUAUGCUAC | 17.6 | 13.4 |  | 
53 | CAGUUUUGAGGAUAUCCAUCCUCCUACAUGAGGAUCACCCAUGUUUCCCUCUGGGUUUUCGGAGAAGGCAGUUAUC |  |  | 341 | 251
54 | GCUCUUGUCAAGAAGGGCUCGCGGGACGCUGCAGCAGGAUAUUGACAUGAGGAUCACCCAUGUCGACCGGAACACCAUUGAGGG |  |  | 22.2 | 196
55 | AAUAACAGAGGAUAUACUAUUUUAUGUGUUUAUUGUUUUGAACAUGAGGAUCACCCAUGUAGAAGGCUGAAUAA |  |  | 24.6 | 26.1
